Measured values as given in ChEMBL document CHEMBL1158339, “Synthesis and anti-microbial screening of some Schiff bases of 3-amino-6,8-dibromo-2-phenylquinazolin-4(3H)-ones” (2009).
Converted amounts (≈) assume the structure as drawn.

Key:
Assay type in all cases: functional
Pseudomonas aeruginosa [1] = assay: Antibacterial activity against Pseudomonas aeruginosa ATCC 2853 after 24 hrs by agar streak dilution method; details: ATCC 2853, 24 h
In short: (§1)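 Agar streak dilution MIC. Stock […] in dimethyl formamide. Graded quantities go into molten sterile nutrient agar, poured at 40–50 °C to 3–4 mm depth and left to solidify. Plates are streaked with about 10⁵ cfu/ml bacterial suspension and incubated 24 h at 37 °C. MIC is the lowest concentration with no visible growth.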

Escherichia coli [2] = assay: Antibacterial activity against Escherichia coli ATCC 25922 after 24 hrs by paper disk diffusion technique
In short: (§2)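 Paper disc diffusion. Nutrient agar autoclaved 120 °C, 30 min, then inoculated at 40–50 °C with 1 ml/100 ml of a 10⁵ cfu/ml suspension matched to McFarland standard and poured to 3–4 mm. Discs impregnated with compound in dimethyl formamide are laid on the solidified agar. Plates are held 1 h at room temperature, then 24 h at 37 °C.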

Klebsiella pneumoniae [3] = assay: Antibacterial activity against Klebsiella pneumoniae ATCC 11298 after 24 hrs by paper disk diffusion technique; in short: as §2
[4] = system: Staphylococcus epidermidis; assay: Antibacterial activity against Staphylococcus epidermidis ATCC 155 after 24 hrs by agar streak dilution method; details: ATCC 155, 24 h; in short: as §1
Staphylococcus aureus [5] = assay: Antibacterial activity against Staphylococcus aureus ATCC 9144 after 24 hrs by paper disk diffusion technique; in short: as §2
Pseudomonas aeruginosa [6] = assay: Antibacterial activity against Pseudomonas aeruginosa ATCC 2853 after 24 hrs by paper disk diffusion technique; in short: as §2
Klebsiella pneumoniae [7] = assay: Antibacterial activity against Klebsiella pneumoniae ATCC 11298 after 24 hrs by agar streak dilution method; details: ATCC 11298, 24 h; in short: as §1
Bacillus cereus [8] = assay: Antibacterial activity against Bacillus cereus ATCC 11778 after 24 hrs by paper disk diffusion technique; in short: as §2
Aspergillus fumigatus [9] = assay: Antifungal activity against Aspergillus fumigatus ATCC 46645 after 48 hrs by agar streak dilution method; details: ATCC 46645, 48 h
In short: as §1, with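 “Fungal agar” for “Agar”, “dilution.” for “dilution MIC.”, “Sabouraud dextrose” for “nutrient”, “inoculated” for “streaked”, “cfu/ml” for “cfu/ml bacterial”, “48” for “24”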

Escherichia coli [10] = assay: Antibacterial activity against Escherichia coli ATCC 25922 after 24 hrs by agar streak dilution method; details: ATCC 25922, 24 h; in short: as §1
Micrococcus luteus [11] = assay: Antibacterial activity against Micrococcus luteus ATCC 4698 after 24 hrs by paper disk diffusion technique; in short: as §2
[12] = system: Staphylococcus epidermidis; assay: Antibacterial activity against Staphylococcus epidermidis ATCC 155 after 24 hrs by paper disk diffusion technique; in short: as §2
Aspergillus niger [13] = assay: Antifungal activity against Aspergillus niger ATCC 9029 after 48 hrs by agar streak dilution method; details: ATCC 9029, 48 h
In short: as §1, with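 “Fungal agar” for “Agar”, “dilution.” for “dilution MIC.”, “Sabouraud dextrose” for “nutrient”, “inoculated” for “streaked”, “cfu/ml” for “cfu/ml bacterial”, “48” for “24”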

Micrococcus luteus [14] = assay: Antibacterial activity against Micrococcus luteus ATCC 4698 after 24 hrs by agar streak dilution method; details: NCTC 2665, 24 h; in short: as §1
Staphylococcus aureus [15] = assay: Antibacterial activity against Staphylococcus aureus ATCC 9144 after 24 hrs by agar streak dilution method; details: ATCC 9144, 24 h; in short: as §1
Bacillus cereus [16] = assay: Antibacterial activity against Bacillus cereus ATCC 11778 after 24 hrs by agar streak dilution method; details: ATCC 11778, 24 h; in short: as §1
Aspergillus niger [17] = assay: Antifungal activity against Aspergillus niger ATCC 9029 after 48 hrs by paper disk diffusion technique
In short: (§3)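 Fungal disc diffusion. Autoclaved (120 °C, 30 min) medium is inoculated at 40–50 °C with 1 ml/100 ml of a 10⁵ cfu/ml McFarland-matched suspension and poured to 3–4 mm. Compound-impregnated paper discs in dimethyl formamide are applied. Plates are held 1 h at room temperature, then incubated 48 h at 37 °C.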

Aspergillus fumigatus [18] = assay: Antifungal activity against Aspergillus fumigatus ATCC 46645 after 48 hrs by paper disk diffusion technique; in short: as §3

Q: Which MIC (Pseudomonas aeruginosa [1]) does the source give for `COc1ccc(/C=N/n2c(-c3ccccc3)nc3c(Br)cc(Br)cc3c2=O)cc1` here?
A: 36.2 µg/mL (≈ 70.5 µM)

Q: What about the “inhibition zone (IZ)” value (Escherichia coli [2]) of the same compound?
A: 19 mm

Q: What about the “inhibition zone (IZ)” value (Klebsiella pneumoniae [3]) of the same compound?
A: 20 mm

Q: What about the MIC [4] of the same compound?
A: 22.2 µg/mL (≈ 43.3 µM)

Q: What about the “inhibition zone (IZ)” value (Staphylococcus aureus [5]) of the same compound?
A: 19 mm

Q: And the “inhibition zone (IZ)” value (Pseudomonas aeruginosa [6])?
A: 16 mm

Q: And the MIC (Klebsiella pneumoniae [7])?
A: 33.4 µg/mL (≈ 65.1 µM)

Q: And the “inhibition zone (IZ)” value (Bacillus cereus [8])?
A: 19 mm

Q: And the MIC (Aspergillus fumigatus [9])?
A: 12.3 µg/mL (≈ 24 µM)

Q: And the MIC (Escherichia coli [10])?
A: 29.9 µg/mL (≈ 58.3 µM)

Q: What about the “inhibition zone (IZ)” value (Micrococcus luteus [11]) of the same compound?
A: 18 mm

Q: What about the “inhibition zone (IZ)” value [12] of the same compound?
A: 20 mm

Q: And the MIC (Aspergillus niger [13])?
A: 10.1 µg/mL (≈ 19.7 µM)

Q: What about the MIC (Micrococcus luteus [14]) of the same compound?
A: 34.2 µg/mL (≈ 66.6 µM)

Q: What about the MIC (Staphylococcus aureus [15]) of the same compound?
A: 32.1 µg/mL (≈ 62.6 µM)

Q: And the MIC (Bacillus cereus [16])?
A: 31.9 µg/mL (≈ 62.2 µM)

Q: And the “inhibition zone (IZ)” value (Aspergillus niger [17])?
A: 23 mm

Q: What about the “inhibition zone (IZ)” value (Aspergillus fumigatus [18]) of the same compound?
A: 24 mm

Q: What does the source list for `O=c1c2cc(Br)cc(Br)c2nc(-c2ccccc2)n1/N=C/C=C/c1ccccc1`?
A: MIC (Pseudomonas aeruginosa [1]): 25.1 µg/mL (≈ 49.3 µM); inhibition zone (IZ) (Escherichia coli [2]): 25 mm; inhibition zone (IZ) (Klebsiella pneumoniae [3]): 25 mm; MIC [4]: 21.4 µg/mL (≈ 42 µM); inhibition zone (IZ) (Staphylococcus aureus [5]): 20 mm; inhibition zone (IZ) (Pseudomonas aeruginosa [6]): 19 mm; MIC (Klebsiella pneumoniae [7]): 19.8 µg/mL (≈ 38.9 µM); inhibition zone (IZ) (Bacillus cereus [8]): 23 mm; MIC (Aspergillus fumigatus [9]): 14.6 µg/mL (≈ 28.7 µM); MIC (Escherichia coli [10]): 20.1 µg/mL (≈ 39.5 µM); inhibition zone (IZ) (Micrococcus luteus [11]): 21 mm; inhibition zone (IZ) [12]: 24 mm; MIC (Aspergillus niger [13]): 11.8 µg/mL (≈ 23.2 µM); MIC (Micrococcus luteus [14]): 22.8 µg/mL (≈ 44.8 µM); MIC (Staphylococcus aureus [15]): 23.8 µg/mL (≈ 46.7 µM); MIC (Bacillus cereus [16]): 21.9 µg/mL (≈ 43 µM); inhibition zone (IZ) (Aspergillus niger [17]): 24 mm; inhibition zone (IZ) (Aspergillus fumigatus [18]): 22 mm

Q: Which MIC (Pseudomonas aeruginosa [1]) does the source give for `O=c1c2cc(Br)cc(Br)c2nc(-c2ccccc2)n1/N=C/c1ccc(Cl)cc1` here?
A: 22.8 µg/mL (≈ 44 µM)

Q: What about the “inhibition zone (IZ)” value (Escherichia coli [2]) of the same compound?
A: 27 mm

Q: And the “inhibition zone (IZ)” value (Klebsiella pneumoniae [3])?
A: 25 mm

Q: And the MIC [4]?
A: 25.6 µg/mL (≈ 49.5 µM)

Q: What about the “inhibition zone (IZ)” value (Staphylococcus aureus [5]) of the same compound?
A: 19 mm

Q: What about the “inhibition zone (IZ)” value (Pseudomonas aeruginosa [6]) of the same compound?
A: 26 mm

Q: What about the MIC (Klebsiella pneumoniae [7]) of the same compound?
A: 21.8 µg/mL (≈ 42.1 µM)

Q: And the “inhibition zone (IZ)” value (Bacillus cereus [8])?
A: 19 mm

Q: And the MIC (Aspergillus fumigatus [9])?
A: 12.6 µg/mL (≈ 24.3 µM)

Q: What about the MIC (Escherichia coli [10]) of the same compound?
A: 20.2 µg/mL (≈ 39 µM)

Q: What about the “inhibition zone (IZ)” value (Micrococcus luteus [11]) of the same compound?
A: 23 mm

Q: And the “inhibition zone (IZ)” value [12]?
A: 20 mm

Q: What about the MIC (Aspergillus niger [13]) of the same compound?
A: 10.2 µg/mL (≈ 19.7 µM)

Q: And the MIC (Micrococcus luteus [14])?
A: 33.8 µg/mL (≈ 65.3 µM)

Q: And the MIC (Staphylococcus aureus [15])?
A: 28.4 µg/mL (≈ 54.9 µM)

Q: What about the MIC (Bacillus cereus [16]) of the same compound?
A: 36.1 µg/mL (≈ 69.7 µM)

Q: And the “inhibition zone (IZ)” value (Aspergillus niger [17])?
A: 25 mm

Q: And the “inhibition zone (IZ)” value (Aspergillus fumigatus [18])?
A: 22 mm

Q: For `COc1cc(/C=N/n2c(-c3ccccc3)nc3c(Br)cc(Br)cc3c2=O)ccc1O`, which MIC (Pseudomonas aeruginosa [1]) is on record?
A: 33.4 µg/mL (≈ 63.1 µM)

Q: And the “inhibition zone (IZ)” value (Escherichia coli [2])?
A: 24 mm

Q: What about the “inhibition zone (IZ)” value (Klebsiella pneumoniae [3]) of the same compound?
A: 23 mm

Q: What about the MIC [4] of the same compound?
A: 24.2 µg/mL (≈ 45.7 µM)

Q: And the “inhibition zone (IZ)” value (Staphylococcus aureus [5])?
A: 23 mm

Q: What about the “inhibition zone (IZ)” value (Pseudomonas aeruginosa [6]) of the same compound?
A: 19 mm

Q: What about the MIC (Klebsiella pneumoniae [7]) of the same compound?
A: 28.2 µg/mL (≈ 53.3 µM)

Q: What about the “inhibition zone (IZ)” value (Bacillus cereus [8]) of the same compound?
A: 17 mm

Q: What about the MIC (Aspergillus fumigatus [9]) of the same compound?
A: 15.2 µg/mL (≈ 28.7 µM)

Q: And the MIC (Escherichia coli [10])?
A: 31.2 µg/mL (≈ 59 µM)

Q: And the “inhibition zone (IZ)” value (Micrococcus luteus [11])?
A: 24 mm

Q: What about the “inhibition zone (IZ)” value [12] of the same compound?
A: 23 mm

Q: And the MIC (Aspergillus niger [13])?
A: 12.7 µg/mL (≈ 24 µM)

Q: What about the MIC (Micrococcus luteus [14]) of the same compound?
A: 28.1 µg/mL (≈ 53.1 µM)

Q: What about the MIC (Staphylococcus aureus [15]) of the same compound?
A: 21.6 µg/mL (≈ 40.8 µM)

Q: And the MIC (Bacillus cereus [16])?
A: 35.1 µg/mL (≈ 66.3 µM)

Q: What about the “inhibition zone (IZ)” value (Aspergillus niger [17]) of the same compound?
A: 24 mm

Q: What about the “inhibition zone (IZ)” value (Aspergillus fumigatus [18]) of the same compound?
A: 23 mm

Q: Which MIC (Pseudomonas aeruginosa [1]) does the source give for `CN(C)c1ccc(/C=N/n2c(-c3ccccc3)nc3c(Br)cc(Br)cc3c2=O)cc1` here?
A: 32.1 µg/mL (≈ 61 µM)

Q: And the “inhibition zone (IZ)” value (Escherichia coli [2])?
A: 20 mm

Q: And the “inhibition zone (IZ)” value (Klebsiella pneumoniae [3])?
A: 23 mm

Q: And the MIC [4]?
A: 19.8 µg/mL (≈ 37.6 µM)

Q: What about the “inhibition zone (IZ)” value (Staphylococcus aureus [5]) of the same compound?
A: 19 mm

Q: What about the “inhibition zone (IZ)” value (Pseudomonas aeruginosa [6]) of the same compound?
A: 18 mm

Q: And the MIC (Klebsiella pneumoniae [7])?
A: 22.7 µg/mL (≈ 43.1 µM)

Q: What about the “inhibition zone (IZ)” value (Bacillus cereus [8]) of the same compound?
A: 19 mm

Q: And the MIC (Aspergillus fumigatus [9])?
A: 15.9 µg/mL (≈ 30.2 µM)

Q: What about the MIC (Escherichia coli [10]) of the same compound?
A: 29.1 µg/mL (≈ 55.3 µM)

Q: And the “inhibition zone (IZ)” value (Micrococcus luteus [11])?
A: 21 mm

Q: What about the “inhibition zone (IZ)” value [12] of the same compound?
A: 25 mm

Q: What about the MIC (Aspergillus niger [13]) of the same compound?
A: 14.7 µg/mL (≈ 27.9 µM)

Q: What about the MIC (Micrococcus luteus [14]) of the same compound?
A: 26.2 µg/mL (≈ 49.8 µM)

Q: What about the MIC (Staphylococcus aureus [15]) of the same compound?
A: 27.9 µg/mL (≈ 53 µM)

Q: And the MIC (Bacillus cereus [16])?
A: 30.1 µg/mL (≈ 57.2 µM)

Q: What about the “inhibition zone (IZ)” value (Aspergillus niger [17]) of the same compound?
A: 19 mm

Q: And the “inhibition zone (IZ)” value (Aspergillus fumigatus [18])?
A: 22 mm
